Source: ChEMBL document CHEMBL1799919, “Design, synthesis, biological evaluation, and structure-activity relationships of substituted phenyl 4-(2-oxoimidazolidin-1-yl)benzenesulfonates as new tubulin inhibitors mimicking combretastatin A-4” (J Med Chem, 2011)
Calls of active or inactive are those of the source. The calls are words filed in the database; no cut-off is given here.

Experiments:
HT-29 = assay: Antiproliferative activity against human HT-29 cells after 48 hrs by sulforhodamine B assay; type: functional, cell-based; settings: HT-29, 48 h
M21 [1] = assay: Antiproliferative activity against human M21 cells after 48 hrs by sulforhodamine B assay; type: functional, cell-based; settings: M21, 48 h
MCF7 = assay: Antiproliferative activity against human MCF7 cells after 48 hrs by sulforhodamine B assay; type: functional, cell-based; settings: MCF7, 48 h
M21 [2] = assay: Cell cycle arrest in human M21 cells assessed as accumulation at G0/G1 phase at 5 times IC50 after 24 hrs using propidium iodide staining by flow cytometric analysis (reference value: 61%); type: functional
M21 [3] = assay: Cell cycle arrest in human M21 cells assessed as accumulation at S phase at 5 times IC50 after 24 hrs using propidium iodide staining by flow cytometric analysis (reference value: 30%); type: functional
M21 [4] = assay: Cell cycle arrest in human M21 cells assessed as accumulation at G2/M phase at 5 times IC50 after 24 hrs using propidium iodide staining by flow cytometric analysis (reference value: 9%); type: functional
MDA-MB-231 [5] = assay: Displacement of N,N'-ethylenebis(iodoacetamide) from colchicine-binding site of beta-tubulin in human MDA-MB-231 cells at 1000 times IC50 preincubated for after 2 hrs before N,N'-ethylenebis(iodoacetamide) addition measured after 1.5 hrs by chemiluminescence assay; type: cell-based
Procedure, shortened: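 EBI (100 μM final) added for 1.5 h at 37 °C; controls received 0.5% DMSO. Lysates (20 μg protein) run on 10% SDS-PAGE and blotted with anti-β-tubulin (TUB 2.1). β-tubulin–EBI adduct band detected by ECL.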

CHO = assay: Antiproliferative activity against CHO cells after 48 hrs by sulforhodamine B assay; type: functional, cell-based; settings: Cricetulus griseus
K562 = assay: Antiproliferative activity against human K562 cells after 48 hrs by sulforhodamine B assay; type: functional, cell-based; settings: K562, 48 h
L1210 = assay: Antiproliferative activity against mouse L1210 cells after 48 hrs by sulforhodamine B assay; type: functional, cell-based; settings: L1210, 48 h
[6] = Antiproliferative activity against mouse P388D1 cells after 48 hrs by sulforhodamine B assay; type: functional, cell-based; settings: P388D1, 48 h
[7] = Antiproliferative activity against mouse B16F0 cells after 48 hrs by sulforhodamine B assay; type: functional, cell-based; settings: B16F0, 48 h
DU-145 = assay: Antiproliferative activity against human DU145 cells after 48 hrs by sulforhodamine B assay; type: functional, cell-based; settings: DU-145, 48 h
HT-1080 [8] = assay: Antiproliferative activity against human HT1080 cells after 48 hrs by sulforhodamine B assay; type: functional, cell-based; settings: HT-1080, 48 h
MDA-MB-231 [9] = assay: Antiproliferative activity against human MDA-MB-231 cells after 48 hrs by sulforhodamine B assay; type: functional, cell-based; settings: MDA-MB-231, 48 h
SK-OV-3 = assay: Antiproliferative activity against human SKOV3 cells after 48 hrs by sulforhodamine B assay; type: functional, cell-based; settings: SK-OV-3, 48 h
CCRF-CEM = assay: Antiproliferative activity against human CEM cells after 48 hrs by sulforhodamine B assay; type: functional, cell-based
CHO-TAX 5-6 [10] = assay: Antiproliferative activity against paclitaxel-resistant CHO-TAX 5-6 cells after 48 hrs by sulforhodamine B assay; type: functional, cell-based; settings: Cricetulus griseus, CHO-TAX 5-6, 48 h
CHO-TAX 5-6 [11] = assay: Resistant ratio of IC50 for paclitaxel-resistant CHO-TAX 5-6 cells to IC50 for CHO cells; type: functional, Cricetulus griseus
Procedure, shortened: (§1)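 Ratio of the IC50 in the resistant line (CEM-VLB, CHO-TAX 5-6 or CHO-VV 3-2) to the IC50 in its parental line (CEM or CHO).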

[12] = Antiproliferative activity against multidrug-resistant human CEM/VLB cells after 48 hrs by sulforhodamine B assay; type: functional
CEM-VLB = assay: Resistant ratio of IC50 for multidrug-resistant human CEM-VLB cells to IC50 for human CEM cells; type: functional; procedure, shortened: as §1
M21 [13] = assay: Disruption of cytoskeleton microtubule structure of human M21 cells at 5 times IC50 after 16 hrs by indirect immunofluorescence assay; type: functional, cell-based
Procedure, shortened: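 Fixed in 3.7% formaldehyde, permeabilized with saponin, and stained with anti-β-tubulin (TUB 2.1), Alexa-488 secondary and DAPI. Microtubule structure scored by fluorescence microscopy.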

HT-1080 [14] = assay: Antivasculogenic activity against human HT1080 cells xenografted in chicken chorioallantoic membrane assessed as inhibition of tumor growth at 1 ug per egg, iv measured on day 14 by CAM assay; type: functional; design: scale not given: the % may be the effect or the level left
[15] = Toxicity against fertilized chicken embryo assessed as mortality at 1 ug per egg, iv by CAM assay; type: organism-based, Gallus gallus; settings: in vivo, read-out: Activity
Procedure, shortened: (§2)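 Fertilized chicken eggs incubated 10 days with automatic turning, then static. HT-1080 cells (3.5 × 10^5 cells/egg) grafted onto exposed CAM. On day 11, drug in DMSO diluted into cremophor/ethanol/PBS (6.25/6.25/87.5 v/v) excipient, DMSO below 0.5%, 100 μL injected iv into 10-12 eggs. Eggs incubated to day 17, dead embryos counted. Untreated eggs used for normalization. Two independent experiments, at least 10 eggs each.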

CHO-VV 3-2 = assay: Antiproliferative activity against colchicine- and vinblastine-resistant CHO-VV 3-2 cells after 48 hrs by sulforhodamine B assay; settings: Cricetulus griseus, CHO-VV 3-2, 48 h
HT-1080 [16] = assay: Antivasculogenic activity against human HT1080 cells xenografted in chicken chorioallantoic membrane assessed as inhibition of tumor growth at 3 ug per egg, iv measured on day 14 by CAM assay; type: functional
[17] = Toxicity against fertilized chicken embryo assessed as mortality at 3 ug per egg, iv by CAM assay; type: organism-based, Gallus gallus; settings: in vivo, read-out: Activity; procedure, shortened: as §2
[18] = Toxicity against fertilized chicken embryo assessed as mortality at 10 ug per egg, iv by CAM assay; type: organism-based, Gallus gallus; settings: in vivo; procedure, shortened: as §2
HT-1080 [19] = assay: Antivasculogenic activity against human HT1080 cells xenografted in chicken chorioallantoic membrane assessed as inhibition of tumor growth at 10 ug per egg, iv measured on day 14 by CAM assay; type: functional; design: scale not given: the % may be the effect or the level left

Compound	IC50 (HT-29) [nM]	IC50 (M21 [1]) [nM]	IC50 (MCF7) [nM]	Activity (M21 [2]) [%]	Activity (M21 [3]) [%]	Activity (M21 [4]) [%]	inhibition (MDA-MB-231 [5])	IC50 (CHO) [nM]	IC50 (K562) [nM]	IC50 (L1210) [nM]	IC50 [6] [nM]	IC50 [7] [nM]	IC50 (DU-145) [nM]	IC50 (HT-1080 [8]) [nM]	IC50 (MDA-MB-231 [9]) [nM]	IC50 (SK-OV-3) [nM]	IC50 (CCRF-CEM) [nM]	IC50 (CHO-TAX 5-6 [10]) [nM]	Ratio IC50 (CHO-TAX 5-6 [11])	Activity (M21 [13])	further results
COc1cc(OS(=O)(=O)c2ccc(N3CCNC3=O)cc2)cc(OC)c1OC	4	4	5	1	1	98	Active	7.4	2.5	5.4	2.7	9.2	8.5	5.9	9.4	6.1	7.1	3	0.41	Active	IC50 [12]: 9.5 nM; Ratio IC50 (CEM-VLB): 1.3; Activity (HT-1080 [14]): 39%; mortality [15]: 8%; IC50 (CHO-VV 3-2): 8.2 nM
O=C1NCCN1c1ccc(S(=O)(=O)Oc2c(F)cccc2F)cc1	29	15	32	5	33	62	Active	73	65	67	76	91	170	65	100	72	68	38	0.52	Active	IC50 [12]: 87 nM; Ratio IC50 (CEM-VLB): 1.3; Activity (HT-1080 [16]): Active; mortality [17]: 13%; IC50 (CHO-VV 3-2): 74 nM
COc1ccc(OS(=O)(=O)c2ccc(N3CCNC3=O)cc2)cc1	130	98	160	0	5	95	Active	240	240	250	260	510	650	240	760	320	250	200	0.83	Active	IC50 [12]: 320 nM; Ratio IC50 (CEM-VLB): 1.3; Activity [18]: Active; Activity (HT-1080 [19]): 13%; IC50 (CHO-VV 3-2): 250 nM
O=C1NCCN1c1ccc(S(=O)(=O)Oc2cccc(I)c2)cc1	11	10	18	2	21	77	Active	17	14	19	18	30	57	19	48	23	17	8.9	0.52	Active	IC50 [12]: 18 nM; Ratio IC50 (CEM-VLB): 1.1; Activity (HT-1080 [16]): Active; mortality [17]: 43%; IC50 (CHO-VV 3-2): 20 nM
O=C1NCCN1c1ccc(S(=O)(=O)Oc2cc(Cl)cc(Cl)c2)cc1	10	8.2	18	1	20	79	Active	17	7.2	9.6	7.4	41	66	18	26	16	16	6.1	0.36	Active	IC50 [12]: 19 nM; Ratio IC50 (CEM-VLB): 1.2; Activity (HT-1080 [16]): inactive; mortality [17]: 29%; IC50 (CHO-VV 3-2): 20 nM
COc1ccc(/C=C\c2cc(OC)c(OC)c(OC)c2)cc1O [COMBRETASTATIN A4]	61	4.3	5.6	2	0	98	Active													Active	Activity (HT-1080 [14]): 48%; Activity (HT-1080 [16]): 45%; mortality [15]: 18%; mortality [17]: 41%
O=C1NCCN1c1ccc(S(=O)(=O)Oc2ccc(F)cc2)cc1	120	89	170	51	21	28	Active	230	180	140	240	250	550	190	360	210	200	86	0.37	Active	IC50 [12]: 270 nM; Ratio IC50 (CEM-VLB): 1.4; Activity (HT-1080 [16]): inactive; mortality [17]: 29%; IC50 (CHO-VV 3-2): 260 nM
CCOc1cccc(OS(=O)(=O)c2ccc(N3CCNC3=O)cc2)c1	18	12	19	2	20	78	Active	32	18	19	20	65	72	34	55	42	20	12	0.38	Active	IC50 [12]: 32 nM; Ratio IC50 (CEM-VLB): 1.6; Activity (HT-1080 [16]): Active; mortality [17]: 13%; IC50 (CHO-VV 3-2): 39 nM
Cc1ccc(C)c(OS(=O)(=O)c2ccc(N3CCNC3=O)cc2)c1	10	8.5	14	3	20	77	Active	18	18	21	19	49	57	24	69	29	19	14	0.78	Active	IC50 [12]: 23 nM; Ratio IC50 (CEM-VLB): 1.2; Activity (HT-1080 [16]): Active; mortality [17]: 13%; IC50 (CHO-VV 3-2): 21 nM
